# Assay results published in ChEMBL document CHEMBL1221207, “Expanding the promiscuity of a natural-product glycosyltransferase by directed evolution” (Nat Chem Biol, 2007).
# Changes are numbered by the printed parent chain.
# Legend:
# [1] = biological target: T1, Oleandomycin glycosyltransferase (Streptomyces antibioticus) (UniProt Q53685); assay: Activity at Streptomyces antibioticus wild-type OleD assessed as as rate of glucoside formation measured as nanomoles of product formed per minute per mg of enzyme
# T1 sequence (whole entry): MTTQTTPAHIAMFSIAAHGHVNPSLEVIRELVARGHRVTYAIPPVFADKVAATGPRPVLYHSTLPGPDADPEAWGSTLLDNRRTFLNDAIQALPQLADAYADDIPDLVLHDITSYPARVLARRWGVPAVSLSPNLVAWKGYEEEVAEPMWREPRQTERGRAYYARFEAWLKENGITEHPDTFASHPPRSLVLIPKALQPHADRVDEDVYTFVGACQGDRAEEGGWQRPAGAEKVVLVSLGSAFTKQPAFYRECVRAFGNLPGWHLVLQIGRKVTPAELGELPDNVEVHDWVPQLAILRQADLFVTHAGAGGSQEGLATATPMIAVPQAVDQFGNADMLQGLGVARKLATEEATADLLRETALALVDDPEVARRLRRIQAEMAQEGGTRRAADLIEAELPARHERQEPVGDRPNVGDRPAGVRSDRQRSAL
# [2] = test system: T2, Oleandomycin glycosyltransferase (Streptomyces antibioticus), Q53685 [P67T,S132F,A242V]; assay: Activity of Streptomyces antibioticus OleD P67T/S132F/A242V mutant assessed as as rate of glucoside formation measured as nanomoles of product formed per minute per mg of enzyme
# T2 sequence (whole entry): T1 sequence (whole entry) with P67T, S132F, A242V
# [3] = test system: T2, Oleandomycin glycosyltransferase (Streptomyces antibioticus), Q53685 [P67T,S132F,A242V]; assay: Activity of Streptomyces antibioticus OleD P67T/S132F/A242V mutant assessed as conversion rate of compound to produce glucoside 3 using NDP sugar UDP-6-deoxy-glucose after 3 hrs by HPLC
# Summary of the method: (§1)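 End-point donor-specificity assay with purified OleD enzyme. Percentage conversion was read after 3 h. Quenched reactions were run by reverse-phase C18 HPLC with a 10–90% CH3CN gradient in 0.1% formic acid/H2O over 20 min at 1 ml min–1, with detection at 254 nm. Products were identified by LC-MS, by comparison to standards where available, and by fluorescence.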
# [4] = test system: T2, Oleandomycin glycosyltransferase (Streptomyces antibioticus), Q53685 [P67T,S132F,A242V]; assay: Activity of Streptomyces antibioticus OleD P67T/S132F/A242V mutant assessed as conversion rate of compound to produce glucoside 3 using NDP sugar donor UDP-4-deoxy-glucose after 3 hrs by HPLC; summary of the method: as §1
# [5] = test system: T2, Oleandomycin glycosyltransferase (Streptomyces antibioticus), Q53685 [P67T,S132F,A242V]; assay: Activity of Streptomyces antibioticus OleD P67T/S132F/A242V mutant assessed as conversion rate of compound to produce glucoside 3 using NDP sugar donor UDP-4-amino-glucose after 3 hrs by HPLC; summary of the method: as §1
# [6] = test system: T2, Oleandomycin glycosyltransferase (Streptomyces antibioticus), Q53685 [P67T,S132F,A242V]; assay: Activity of Streptomyces antibioticus OleD P67T/S132F/A242V mutant assessed as conversion rate of compound to produce glucoside 3 using NDP sugar donor-UDP-4,6-dideoxyglucose after 3 hrs by HPLC; summary of the method: as §1
# [7] = test system: T2, Oleandomycin glycosyltransferase (Streptomyces antibioticus), Q53685 [P67T,S132F,A242V]; assay: Activity of Streptomyces antibioticus OleD P67T/S132F/A242V mutant assessed as conversion rate of compound to produce glucoside 3 using NDP sugar donor-UDP-3-deoxy-glucose after 3 hrs by HPLC; summary of the method: as §1
# [8] = test system: T2, Oleandomycin glycosyltransferase (Streptomyces antibioticus), Q53685 [P67T,S132F,A242V]; assay: Activity of Streptomyces antibioticus OleD P67T/S132F/A242V mutant assessed as conversion rate of compound to produce glucoside 3 using NDP sugar donor UDP-3-amino-glucose after 3 hrs by HPLC; summary of the method: as §1
# [9] = test system: T2, Oleandomycin glycosyltransferase (Streptomyces antibioticus), Q53685 [P67T,S132F,A242V]; assay: Activity of Streptomyces antibioticus OleD P67T/S132F/A242V mutant assessed as conversion rate of compound to produce glucoside 3 using NDP sugar donor UDP-3-amino-6-deoxy-glucose after 3 hrs by HPLC; summary of the method: as §1
# [10] = test system: T2, Oleandomycin glycosyltransferase (Streptomyces antibioticus), Q53685 [P67T,S132F,A242V]; assay: Activity of Streptomyces antibioticus OleD P67T/S132F/A242V mutant assessed as conversion rate of compound to produce glucoside 3 using NDP sugar donor UDP-2-amino-glucose after 3 hrs by HPLC; summary of the method: as §1
# [11] = test system: T3, Oleandomycin glycosyltransferase (Streptomyces antibioticus), Q53685 [P67T]; assay: Activity of Streptomyces antibioticus OleD P67T mutant assessed as conversion rate of compound to produce glucoside 3 using NDP sugar donor UDP-6-azido-glucose after 3 hrs by HPLC; summary of the method: as §1
# T3 sequence (whole entry): T1 sequence (whole entry) with P67T
# [12] = test system: T4, Oleandomycin glycosyltransferase (Streptomyces antibioticus), Q53685 [S132F]; assay: Activity of Streptomyces antibioticus OleD S132F mutant assessed as conversion rate of compound to produce glucoside 3 using NDP sugar donor UDP-6-azido-glucose after 3 hrs by HPLC; summary of the method: as §1
# T4 sequence (whole entry): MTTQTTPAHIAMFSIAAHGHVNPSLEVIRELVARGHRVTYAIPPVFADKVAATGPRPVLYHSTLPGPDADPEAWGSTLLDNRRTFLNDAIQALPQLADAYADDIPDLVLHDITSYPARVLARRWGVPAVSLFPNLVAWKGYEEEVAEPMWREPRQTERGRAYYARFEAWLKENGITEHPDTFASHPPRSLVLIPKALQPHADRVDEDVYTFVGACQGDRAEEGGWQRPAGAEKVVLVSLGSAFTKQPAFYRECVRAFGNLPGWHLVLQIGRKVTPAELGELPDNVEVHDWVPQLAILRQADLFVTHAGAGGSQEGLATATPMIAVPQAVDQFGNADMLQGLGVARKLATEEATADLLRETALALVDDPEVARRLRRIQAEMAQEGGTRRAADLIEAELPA
structure (smiles),measurement,setting,value
Cc1cc(=O)oc2cc(O)ccc12,Activity,[1],2.5 nmol/min
same,Activity,[2],84 nmol/min
same,Activity,[3],85%
same,Activity,[4],22%
same,Activity,[5],13%
same,Activity,[6],45%
same,Activity,[7],8%
same,Activity,[8],4%
same,Activity,[9],4%
same,Activity,[10],24%
same,Activity,[11],2%
same,Activity,[12],1%
